In ChEMBL document CHEMBL1149092, “Studies on pyrrolopyrimidines as selective inhibitors of multidrug-resistance-associated protein in multidrug resistance” (J Med Chem, 2004):

Key:
[1] = molecular target: Multidrug resistance-associated protein 1 (Homo sapiens, UniProt P33527); test: Inhibitory activity against human transporter MRP1 (Multidrug resistance associated protein 1) expressed in COR.L23/R cell line
Procedure, shortened: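 Tritiated daunomycin (0.3 μCi/mL) accumulation in COR.L23/R cells (MRP-expressing human NSCLC MDR subline), seeded 48 h before the assay. Cells were washed and cell-associated radioactivity measured. 100% accumulation was set with 100 μM verapamil.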

[2] = molecular target: ATP-dependent translocase ABCB1 (Mus musculus, UniProt P06795); test: Inhibitory activity against mouse transporter Pgp (P-glycoprotein) expressed in EMT6/AR1.0 cell line
ATP-dependent translocase ABCB1, sequence (P06795 whole entry): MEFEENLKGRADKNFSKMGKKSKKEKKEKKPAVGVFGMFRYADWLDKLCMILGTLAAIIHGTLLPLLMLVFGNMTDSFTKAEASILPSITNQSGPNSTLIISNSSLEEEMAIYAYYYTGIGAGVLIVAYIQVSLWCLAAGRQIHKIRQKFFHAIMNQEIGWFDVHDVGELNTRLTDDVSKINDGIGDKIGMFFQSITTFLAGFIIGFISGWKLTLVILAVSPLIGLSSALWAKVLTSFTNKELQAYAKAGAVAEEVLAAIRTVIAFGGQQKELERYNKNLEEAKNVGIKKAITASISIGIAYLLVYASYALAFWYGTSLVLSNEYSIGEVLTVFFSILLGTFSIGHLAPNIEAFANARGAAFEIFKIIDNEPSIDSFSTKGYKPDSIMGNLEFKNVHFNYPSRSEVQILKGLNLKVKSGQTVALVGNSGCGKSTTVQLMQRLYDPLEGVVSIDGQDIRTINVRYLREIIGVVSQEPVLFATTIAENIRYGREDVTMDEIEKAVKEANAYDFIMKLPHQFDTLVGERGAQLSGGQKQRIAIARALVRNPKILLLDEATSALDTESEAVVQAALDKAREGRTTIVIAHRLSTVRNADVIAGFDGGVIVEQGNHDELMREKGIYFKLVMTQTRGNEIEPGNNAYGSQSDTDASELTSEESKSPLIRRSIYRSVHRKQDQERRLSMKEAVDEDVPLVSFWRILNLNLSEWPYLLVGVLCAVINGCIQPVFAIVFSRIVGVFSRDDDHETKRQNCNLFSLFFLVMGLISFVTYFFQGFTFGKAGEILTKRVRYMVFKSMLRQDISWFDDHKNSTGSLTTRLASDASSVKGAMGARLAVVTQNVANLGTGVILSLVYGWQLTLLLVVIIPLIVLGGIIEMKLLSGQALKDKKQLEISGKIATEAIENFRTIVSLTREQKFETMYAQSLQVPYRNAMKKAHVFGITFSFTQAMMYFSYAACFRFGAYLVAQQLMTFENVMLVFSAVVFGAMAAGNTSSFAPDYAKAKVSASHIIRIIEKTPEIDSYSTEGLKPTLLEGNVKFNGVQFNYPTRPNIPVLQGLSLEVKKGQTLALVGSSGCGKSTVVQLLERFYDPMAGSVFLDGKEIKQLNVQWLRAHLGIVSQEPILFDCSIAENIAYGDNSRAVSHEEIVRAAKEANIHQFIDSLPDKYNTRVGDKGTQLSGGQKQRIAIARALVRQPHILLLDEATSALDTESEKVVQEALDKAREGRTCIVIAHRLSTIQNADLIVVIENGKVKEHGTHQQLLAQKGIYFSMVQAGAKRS
Procedure, shortened: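 Accumulation protocol run as for MRP1, but in the Pgp-expressing murine mammary carcinoma EMT6/AR1.0 subline. IC50 is the mean of at least three experiments.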

[3] = (§1) Area under curve when injected intravenously in BALB/C mice at a dose of 20 mg/kg; assay type: ADME, organism-based; parameters: dose 20 mg/kg, route intravenous; conditions: BALB/C, mouse, in vivo, iv
Procedure, shortened: (§2)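 Female Balb/c mice, three to four per time point, were dosed iv, ip or po at 20–50 mg/kg. Blood was taken by cardiac puncture under anesthesia from 0.03 to 24 h. Plasma was methanol-extracted and analysed by HPLC. AUC (linear/log trapezoidal) and t1/2 were derived by noncompartmental analysis.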

[4] = (§3) Maximal plasma concentration in BALB/C mice after 20 mg/kg intravenous dose; assay type: ADME, organism-based; parameters: dose 20 mg/kg, route intravenous; conditions: BALB/C, mouse, plasma; procedure, shortened: as §2
[5] = (§4) Half life in BALB/C mice at the dose of 20 mg/kg by i.v. administration; assay type: ADME, organism-based; parameters: dose 20 mg/kg, route intravenous; conditions: mouse, in vivo, iv; procedure, shortened: as §2
[6] = molecular target: Cytochrome P450 3A4 (Homo sapiens, UniProt P08684); test: Inhibitory concentration to inhibit MRP1 in CYP 3A4 assay
Cytochrome P450 3A4, sequence (P08684 whole entry): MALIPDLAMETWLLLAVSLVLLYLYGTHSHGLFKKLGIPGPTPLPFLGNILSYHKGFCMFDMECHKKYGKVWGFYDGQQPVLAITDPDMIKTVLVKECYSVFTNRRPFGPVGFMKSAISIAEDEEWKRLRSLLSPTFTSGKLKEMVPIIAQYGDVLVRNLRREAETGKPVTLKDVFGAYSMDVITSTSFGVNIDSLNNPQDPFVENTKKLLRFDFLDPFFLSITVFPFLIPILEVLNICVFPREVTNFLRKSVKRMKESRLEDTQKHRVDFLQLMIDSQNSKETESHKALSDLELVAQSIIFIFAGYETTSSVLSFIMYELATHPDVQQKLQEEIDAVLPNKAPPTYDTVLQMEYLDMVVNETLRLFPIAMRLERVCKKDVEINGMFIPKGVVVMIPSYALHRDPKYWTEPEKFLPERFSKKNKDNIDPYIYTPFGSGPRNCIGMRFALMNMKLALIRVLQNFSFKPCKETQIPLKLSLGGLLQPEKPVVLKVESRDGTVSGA

[7] = Half life in BALB/C mice at the dose of 20 mg/kg by i.p. administration; assay type: ADME, organism-based; parameters: dose 20 mg/kg, route intraperitoneal; conditions: mouse, in vivo, ip; procedure, shortened: as §2
[8] = Maximal plasma concentration in BALB/C mice after 20 mg/kg intraperitoneal dose; assay type: ADME, organism-based; parameters: dose 20 mg/kg, route intraperitoneal; conditions: mouse, ip; procedure, shortened: as §2
[9] = Area under curve when injected intraperitoneally in BALB/C mice at a dose of 20 mg/kg; assay type: ADME, organism-based; parameters: dose 20 mg/kg, route intraperitoneal; conditions: mouse, in vivo, ip; procedure, shortened: as §2
[10] = Bioavailability in mouse (BALB/C) (dose 20 mg/kg i.p.); conditions: in vivo, ip
[11] = Area under curve when injected perorally in BALB/C mice at a dose of 50 mg/kg; assay type: ADME, organism-based; parameters: dose 50 mg/kg, route oral; conditions: mouse, in vivo, po; procedure, shortened: as §2
[12] = Maximal plasma concentration in BALB/C mice after 50 mg/kg oral dose; assay type: ADME, organism-based; parameters: dose 50 mg/kg, route oral; conditions: mouse; procedure, shortened: as §2
[13] = Bioavailability in mouse (BALB/C) (dose 50 mg/kg p.o.); conditions: in vivo, po
[14] = Half life in BALB/C mice at the dose of 50 mg/kg by p.o. administration; assay type: ADME, organism-based; parameters: dose 50 mg/kg, route oral; conditions: mouse, in vivo, po; procedure, shortened: as §2
[15] = Half life in BALB/C mice at the dose of 50 mg/kg by p.o. administration; conditions: mouse, in vivo, po
[16] = Half life in BALB/C mice at the dose of 50 mg/kg by i.p. administration; assay type: ADME, organism-based; parameters: dose 50 mg/kg, route intraperitoneal; conditions: mouse, in vivo, ip; procedure, shortened: as §2
[17] = system: Mus musculus; test: as §1; assay type: ADME, organism-based; parameters: dose 20 mg/kg, route intravenous; conditions: in vivo, iv; procedure, shortened: as §2
[18] = system: Mus musculus; test: as §3; assay type: ADME, organism-based; parameters: dose 20 mg/kg, route intravenous; conditions: in vivo; procedure, shortened: as §2
[19] = system: Mus musculus; test: as §4; assay type: ADME, organism-based; parameters: dose 20 mg/kg, route intravenous; conditions: in vivo, iv; procedure, shortened: as §2

Multidrug resistance-associated protein 1, sequence (P33527 whole entry): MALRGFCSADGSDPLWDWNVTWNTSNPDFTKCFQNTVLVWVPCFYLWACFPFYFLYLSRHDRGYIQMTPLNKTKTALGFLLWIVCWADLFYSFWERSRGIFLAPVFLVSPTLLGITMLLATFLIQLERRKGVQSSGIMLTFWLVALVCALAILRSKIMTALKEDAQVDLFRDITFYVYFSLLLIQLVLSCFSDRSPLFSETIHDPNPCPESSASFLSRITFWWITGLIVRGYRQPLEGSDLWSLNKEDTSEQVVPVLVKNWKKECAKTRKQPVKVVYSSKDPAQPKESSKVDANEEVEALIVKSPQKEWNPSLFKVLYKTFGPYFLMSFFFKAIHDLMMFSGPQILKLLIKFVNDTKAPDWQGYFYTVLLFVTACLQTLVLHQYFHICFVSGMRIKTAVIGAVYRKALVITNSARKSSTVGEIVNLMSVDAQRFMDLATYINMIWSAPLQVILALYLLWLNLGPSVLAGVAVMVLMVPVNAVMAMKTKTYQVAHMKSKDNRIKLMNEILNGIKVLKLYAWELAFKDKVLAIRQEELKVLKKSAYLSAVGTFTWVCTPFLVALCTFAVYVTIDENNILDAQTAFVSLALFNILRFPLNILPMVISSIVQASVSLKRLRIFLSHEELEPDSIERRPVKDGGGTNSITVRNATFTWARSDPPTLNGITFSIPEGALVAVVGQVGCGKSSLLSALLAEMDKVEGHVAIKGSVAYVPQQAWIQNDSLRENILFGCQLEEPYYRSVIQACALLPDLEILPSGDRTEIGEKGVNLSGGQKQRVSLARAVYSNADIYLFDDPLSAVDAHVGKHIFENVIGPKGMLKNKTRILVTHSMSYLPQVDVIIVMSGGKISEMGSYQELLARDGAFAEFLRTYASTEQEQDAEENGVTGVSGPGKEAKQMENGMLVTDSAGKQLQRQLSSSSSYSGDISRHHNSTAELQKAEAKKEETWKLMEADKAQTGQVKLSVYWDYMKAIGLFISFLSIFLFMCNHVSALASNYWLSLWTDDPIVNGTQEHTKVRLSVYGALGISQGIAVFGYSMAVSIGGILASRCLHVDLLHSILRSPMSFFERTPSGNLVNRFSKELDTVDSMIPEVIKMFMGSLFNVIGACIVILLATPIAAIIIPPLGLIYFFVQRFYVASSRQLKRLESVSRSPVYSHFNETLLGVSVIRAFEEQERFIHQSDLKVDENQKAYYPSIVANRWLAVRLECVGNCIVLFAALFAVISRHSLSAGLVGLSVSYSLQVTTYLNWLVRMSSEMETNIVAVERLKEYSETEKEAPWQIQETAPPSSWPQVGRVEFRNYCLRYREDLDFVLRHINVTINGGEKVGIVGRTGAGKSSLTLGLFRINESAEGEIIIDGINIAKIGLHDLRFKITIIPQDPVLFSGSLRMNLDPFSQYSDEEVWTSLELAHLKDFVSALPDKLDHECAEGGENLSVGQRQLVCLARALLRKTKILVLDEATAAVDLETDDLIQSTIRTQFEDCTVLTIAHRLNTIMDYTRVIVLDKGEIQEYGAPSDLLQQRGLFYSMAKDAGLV

Row | SMILES | IC50 [1] | IC50 [2] | further results
1 | N#Cc1c2n(c3c(NCCc4ccccc4)ncnc13)CCCC2 | 6.3 µM | 16 µM | –
2 | N#Cc1c2n(c3c(SCc4ccc(Cl)cc4)ncnc13)CCCCC2 | 3.9 µM | – | –
3 | N#Cc1c2n(c3c(NCCN4CCc5ccccc5C4)ncnc13)CCCC2 | 6.35 µM | > 50 µM | –
4 | N#Cc1c2n(c3c(N4CCN(S(=O)(=O)Cc5ccccc5)CC4)ncnc13)CCCC2 | 6.65 µM | 14 µM | –
5 | O=C(c1ccccc1)c1c2n(c3c(N4CCN(CCc5ccccc5)CC4)ncnc13)CCCC2 | 1.37 µM | 10.7 µM | –
6 | N#Cc1c2n(c3c(NS(=O)(=O)Cc4ccccc4)ncnc13)CCCC2 | 20.9 µM | 5.4 µM | –
7 | CN(CCc1ccccc1)c1ncnc2c(C#N)c3n(c12)CCCC3 | 9 µM | 33 µM | –
8 | CCNC(=O)c1c2n(c3c(N4CCN(CCc5ccc(F)c(F)c5)CC4)ncnc13)CCCC2 | – | 4.79 µM | AUC [3]: 16900 ng·h/mL; half-life [7]: 1.84 h; Cmax [4]: 18.3 µM; Cmax [8]: 7.34 µM; half-life [5]: 2.3 h; AUC [9]: 14600 ng·h/mL; bioavailability [10]: 85%; AUC [11]: 21100 ng·h/mL; Cmax [12]: 5.73 µM; bioavailability [13]: 50%; half-life [14]: 7.9 h
9 | COc1ccc(CCN2CCN(c3ncnc4c(C#N)c5n(c34)CCCC5)CC2)cc1 | > 50 µM | – | –
10 | O=C(Nc1cccnc1)c1c2n(c3c(N4CCN(CCc5ccc(F)c(F)c5)CC4)ncnc13)CCCC2 | – | 4.95 µM | AUC [3]: 40600 ng·h/mL; Cmax [4]: 24.5 µM; half-life [5]: 6.72 h; bioavailability [10]: 45.6%; half-life [16]: 4.48 h; AUC [11]: 56400 ng·h/mL; Cmax [12]: 14.3 µM; bioavailability [13]: 55.5%; half-life [14]: 3.75 h
11 | N#Cc1c2n(c3c(N4CCN(CCc5ccccc5[N+](=O)[O-])CC4)ncnc13)CCCC2 | 1.41 µM | > 50 µM | –
12 | COc1cccc(CCN2CCN(c3ncnc4c(C#N)c5n(c34)CCCC5)CC2)c1 | 2.3 µM | 16.2 µM | –
13 | N#Cc1c2n(c3c(N4CCN(CCc5ccccc5Cl)CC4)ncnc13)CCCC2 | 0.955 µM | 10.6 µM | –
14 | N#Cc1c2n(c3c(N4CCN(CC(=O)c5ccccc5)CC4)ncnc13)CCCC2 | 1.85 µM | 23 µM | –
15 | CCC(=O)c1c2n(c3c(N4CCN(CCc5ccccc5)CC4)ncnc13)CCCC2 | 2.8 µM | > 50 µM | –
16 | N#Cc1c2n(c3c(N4CCN(CCc5c[nH]c6ccccc56)CC4)ncnc13)CCCC2 | 0.6 µM | 5.82 µM | –
17 | N#Cc1c2n(c3c(N4CCN(CCCc5ccccc5)CC4)ncnc13)CCCC2 | 7.35 µM | 13 µM | –

Continued, in another order:

Row | IC50 [1] | IC50 [2] | SMILES | further results
18 | 0.91 µM | 16.5 µM | COC(=O)c1c2n(c3c(N4CCN(CCc5ccccc5)CC4)ncnc13)CCCC2 | –
19 | 0.69 µM | 9.63 µM | N#Cc1c2n(c3c(N4CCN(CCc5ccccc5)CC4)ncnc13)CCCC2 | –
20 | 0.061 µM | 3.4 µM | O=C(NCc1ccccn1)c1c2n(c3c(N4CCN(CCc5ccc(F)c(F)c5)CC4)ncnc13)CCCC2 | AUC [3]: 7380 ng·h/mL; Cmax [4]: 11.4 µM; half-life ([5]; BALB/C): 2.5 h; IC50 [6]: 30.1 µM
21 | 0.523 µM | 12.9 µM | N#Cc1c2n(c3c(N4CCN(CCc5ccc([N+](=O)[O-])cc5)CC4)ncnc13)CCCC2 | –
22 | 0.399 µM | 9.2 µM | N#Cc1c2n(c3c(N4CCN(CCc5ccc(Cl)cc5)CC4)ncnc13)CCCC2 | –
23 | 0.105 µM | 1.31 µM | N#Cc1c2n(c3c(N4CCN(CCc5ccc(F)c(F)c5)CC4)nc(-c4ccncc4)nc13)CCCC2 | –
24 | 0.675 µM | > 50 µM | c1ccc(CCN2CCN(c3ncnc4c(-c5ncccn5)c5n(c34)CCCC5)CC2)cc1 | –
25 | 0.62 µM | 18 µM | Cc1ccccc1-c1nc(N2CCN(CCc3ccc(F)c(F)c3)CC2)c2c(n1)c(C#N)c1n2CCCC1 | –
26 | 0.218 µM | – | N#Cc1c2n(c3c(N4CCN(CCc5ccc(F)c(F)c5)CC4)nc(-c4cccnc4)nc13)CCCC2 | –
27 | 0.92 µM | 17.9 µM | N#Cc1c2n(c3c(N4CCN(CCc5cccc(Cl)c5)CC4)ncnc13)CCCC2 | –
28 | 0.715 µM | 5 µM | N#Cc1c2n(c3c(N4CCN(CCc5ccccc5)CC4)nc(-c4ccccc4)nc13)CCCC2 | –
29 | 0.138 µM | > 50 µM | NC(=O)c1c2n(c3c(N4CCN(CCc5ccc(F)c(F)c5)CC4)ncnc13)CCCC2 | AUC [3]: 25000 ng·h/mL; half-life [7]: 6.35 h; Cmax [4]: 28 µM; Cmax [8]: 4.43 µM; half-life [5]: 1.47 h; AUC [9]: 13100 ng·h/mL; IC50 [6]: 45.8 µM; bioavailability [10]: 52%; AUC [11]: 44900 ng·h/mL; Cmax [12]: 8.37 µM; bioavailability [13]: 71.6%; half-life [15]: 6.86 h
30 | 0.887 µM | 13 µM | N#Cc1c2n(c3c(N4CCN(CCc5ccccc5)CC4)nc(I)nc13)CCCC2 | –
31 | 0.65 µM | 3.7 µM | Cc1nc(-c2c3n(c4c(N5CCN(CCc6ccccc6)CC5)ncnc24)CCCC3)no1 | –
32 | 0.57 µM | 23.7 µM | CC(=O)Nc1ccc(-c2nc(N3CCN(CCc4ccccc4)CC3)c3c(n2)c(C#N)c2n3CCCC2)cc1 | –
33 | 0.41 µM | 9.67 µM | N#Cc1c2n(c3c(N4CCN(CCc5cccc([N+](=O)[O-])c5)CC4)ncnc13)CCCC2 | –
34 | 0.229 µM | 10.5 µM | N#Cc1c2n(c3c(N4CCN(CCc5ccc(F)c(F)c5)CC4)ncnc13)CCCC2 | –
35 | 0.533 µM | 6 µM | Cc1nc(-c2c3n(c4c(N5CCN(CCc6ccccc6)CC5)ncnc24)CCCC3)sc1C | –
36 | 0.043 µM | 3.7 µM | COc1cccc(CNC(=O)c2c3n(c4c(N5CCN(CCc6ccc(F)c(F)c6)CC5)ncnc24)CCCC3)c1OC | AUC [17]: 12000 ng·h/mL; Cmax [18]: 4 µM; T1/2 [19]: 0.8 h; IC50 [6]: 2.44 µM
